Bioassay records as filed in PubChem BioAssay.
Shown is part of a subset that was picked to be rich in hits.
Diaphorase act = diaphorase activation or chemical reduction counter-screen | activation factor at 20 µM | hit rate 0.005% among 190,000 | Diaphorase/resazurin coupled assay, resorufin fluorescence, 16 min; active compounds read high; 1 = vehicle wells, 0 = NADH-free wells;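 active means diaphorase activity raised at least twofold by the compound at 20 µM; inactive means activation factor below 2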
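Measured by – red resorufin fluorescence at 544/590 nm excitation/emission · Test system – Clostridium kluyveri diaphorase, purified enzyme · Incubation – reaction time 16 min, room temperature · Buffer or medium – 50 mM HEPES pH 7.4 with 4.542 mM MgCl2, 0.005% Tween 20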
ABCB6 inh 2 = blocks the human ABCB6 transporter. hit rate 0.19% among 360,000. K562-ABCB6 porphyrin accumulation, flow cytometry, 1 h; active compounds read low. fluorescence ratio to DMSO, % at 10 µM. Q9NP58;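 active means fluorescence ratio to DMSO below 75%, the collection mean minus 3 SD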;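 further: signal is porphyrin accumulated inside mitochondria; 100% equals median channel fluorescence of DMSO control wells; lower ratio means ABCB6 inhibition with less porphyrin fluorescence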
ABCG2 inh = blocks JC-1 efflux by human ABCG2 transporter | AID 1325 | hit rate 0.1% among 190,000 | IgMXP3 cells, flow cytometry | inhibition, % at 6.6 µM;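 active means inhibition above 80%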;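 further: 0% = DMSO and 100% = nicardipine control wells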
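Times: 10 min at 25 °C | Test system: Two drug-resistant human cell lines, ABCG2 and ABCB1 | Quantity: 3 million cells/mL final, two lines in 1:1 ratio | Signal: Flow cytometry, 530 nm JC-1 signal | Dosing: Compound at 6.6 µM | Controls: Nicardipine and DMSO wells | Reagent: JC-1 as fluorescent efflux pump substrate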
FLuc stim CS = firefly luciferase counter-screen for stimulation assays; 200,000 tested, under 10 active; AID 1027; activation factor at 10 µM; ATPlite luciferase biochemical, luminescence, 10 min; 0 = ATP-free wells, 1 = DMSO control; P08659;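 active means luciferase activation factor, scaled between plate controls, of at least 2 with compound at 10 µM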
Target sequence (P08659 whole entry, looked up): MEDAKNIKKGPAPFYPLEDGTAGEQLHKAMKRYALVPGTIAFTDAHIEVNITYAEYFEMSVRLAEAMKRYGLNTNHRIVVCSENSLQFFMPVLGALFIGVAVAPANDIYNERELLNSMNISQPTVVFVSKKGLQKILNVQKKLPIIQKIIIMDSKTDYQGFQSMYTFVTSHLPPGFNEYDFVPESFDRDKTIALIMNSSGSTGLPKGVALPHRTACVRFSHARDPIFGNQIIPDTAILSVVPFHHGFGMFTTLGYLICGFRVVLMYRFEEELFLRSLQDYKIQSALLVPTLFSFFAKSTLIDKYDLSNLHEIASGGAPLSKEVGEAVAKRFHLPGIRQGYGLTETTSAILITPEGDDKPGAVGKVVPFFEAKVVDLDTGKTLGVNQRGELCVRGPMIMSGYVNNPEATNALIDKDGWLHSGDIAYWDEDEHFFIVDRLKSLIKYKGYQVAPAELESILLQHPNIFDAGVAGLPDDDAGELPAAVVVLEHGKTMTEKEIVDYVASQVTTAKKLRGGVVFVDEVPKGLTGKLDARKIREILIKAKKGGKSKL
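Assay system: Luciferase/luciferin reagent mix; Medium: PBS as buffer for the ATP substrate; Dosing: test compounds dosed from 2 mM stocks in 100% DMSO; Times: 10 min, room temperature; Signal: luminescence from luciferase reaction; Read-out: luciferase activation; Controls: No-ATP low control, compound-free enzyme-plus-ATP high control.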
FLuc inh counter = counter-screen for luciferase assay inhibitors: firefly luciferase inhibition. P08659. ATPLite firefly luciferase biochemical luminescence, 10 min. inhibition, % at 10 µM. hit rate 1.5% among 200,000. AID 1006;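 active means inhibition above about 50% when tested at 10 µM, limit read from the data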
ABCB1 block = blocks JC-1 efflux by human ABCB1 transporter. CCRF-Adr cells, flow cytometry. inhibition, % at 6.6 µM. hit rate 0.067% among 190,000; in the data active means inhibition above about 40%;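 further: 0% = vehicle and 100% = reference inhibitor; higher value means more JC-1 retained so stronger ABCB1 efflux block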
Numbers without * were called inactive; x = no result shown.

SMILES	Diaphorase act	ABCB6 inh 2	ABCG2 inh	FLuc stim CS	FLuc inh counter	ABCB1 block
CCCCCN(C(=O)CCC(=O)OCC(=O)N(CC)c1ccccc1)c1c(N)n(CCCC)c(=O)[nH]c1=O	x	100	x	x	x	x
CC1CC(C)CN(CCCNC(=O)c2ccc3c(c2)N(Cc2ccccc2)C(=O)c2ccccc2S3=O)C1 (centres undefined)	x	101	x	x	x	x
c1csc(-c2cn3ccc4ccccc4c3n2)c1	0.9	100	22	0.5	53*	-2
Fc1cccc2sc(Nc3nc4cc5c(cc4s3)OCCO5)nc12	0.9	90	-5	0.2	79*	-1
O=C(CSc1nnc(-c2ccncc2)n1-c1ccccc1)NC1CC1	x	100	x	x	x	x
Cc1ccc2nc(NCc3ccccc3)[nH]c2c1	0.9	102	1	0.8	24	-1
Cc1ccc(OCC(=O)NCCNC(=O)c2ccncc2)cc1C	x	101	x	x	x	x
O=c1oc2ccccc2c(NC2CCCCC2)c1NS(=O)(=O)c1ccc(F)cc1	x	97	x	x	x	x
Cc1ccc(C(=O)COC(=O)CCC(=O)Nc2ccccc2Cl)cc1[N+](=O)[O-]	0.9	103	6	1	-4	1
Nc1c(Cl)ncnc1N/N=C/c1ccnc2ccccc12	1	100	25	0.5	53*	2
Cc1ccc(Nc2nc(C)cs2)cc1	x	104	3	0.5	54*	1
Cc1cc(/C=N/NC(=O)C(=O)NCc2ccccn2)c(C)n1-c1ccccc1	1	97	12	0.4	58*	1
CCN1C(=O)C(NC(C)=O)c2cc(OC)ccc21 (centres undefined)	0.9	109	1	1.1	-12	1
CCC(C)NC(=O)COC(=O)c1ccccc1OCC(=O)Nc1ccc(Br)cc1 (centres undefined)	1.2	106	21	1	-4	1
CCn1cc(C(=O)NC2CCCc3c2cnn3-c2cccc(C)c2C)cn1 (centres undefined)	x	65*	x	x	x	x
COc1ccc(N(C(=O)c2snc(C(N)=O)c2N)C(CC(C)C)C(=O)NCC2CCCO2)cc1 (centres undefined)	x	97	x	x	x	x
c1ccc(-c2nc3ccccc3s2)nc1	1	99	3	0.4	61*	0
Nc1nc2ccccc2n1/N=C/c1ccc2c(c1)OCO2	x	90	x	x	x	x
Cc1cc(=O)[nH]c(N/N=C/c2c(C)nn(-c3ccccc3)c2Cl)n1	x	94	x	x	x	x
Cc1c(C(c2cccc(Br)c2)c2c(C)n(C)n(-c3ccccc3)c2=O)c(=O)n(-c2ccccc2)n1C	x	102	x	x	x	x
Cc1ccc(S(=O)(=O)N2CCC(C(=O)OCC(=O)N3CCCC3=O)CC2)cc1C	x	100	x	x	x	x
COc1ccc(OCC(=O)N/N=C/C=C/c2ccccc2)cc1	0.9	96	23	0.2	81*	1
O=C(Nc1ccon1)c1ccc2c(c1)OCO2	0.9	98	0	0.9	5	0
Cc1cc(C(=O)COC(=O)c2ccccc2O)c(C)n1Cc1cccs1	0.8	95	2	0.1	90*	0
COc1ncccc1-c1nnn(-c2ccc(C)cc2)n1	0.9	98	2	0.3	66*	0
SMILES	Diaphorase act	ABCB6 inh 2	ABCG2 inh	FLuc stim CS	FLuc inh counter	ABCB1 block
Cc1cc(C(=O)Nc2sc3c(c2C#N)CCCC3)no1	0.9	96	2	0.2	84*	0
Cc1c(Cl)cccc1NC(=O)CCCn1cnc([N+](=O)[O-])n1	0.9	101	7	1.1	-6	1
O=C(Nc1ccccc1N1CCOCC1)c1cc2c(s1)CCCCC2	0.8	93	3	0.3	65*	1
Cc1cc2nc(-c3ccc(SCC(=O)N4CCN(C(=O)c5ccco5)CC4)nc3)[nH]c2cc1C	1	95	0	0.2	81*	0
c1ccc2[nH]c(NCc3ccc4c(c3)OCO4)nc2c1	1.1	101	1	0.2	82*	0
Cc1ccc(S(=O)(=O)Nc2ccc(Nc3nccn4c(-c5cccc(OC(F)(F)F)c5)cnc34)cc2)cc1	x	95	x	x	x	x
COc1ccc(C(=O)Nc2cccc(OC)c2)cc1	0.9	96	3	0.3	67*	-3
COc1ccc(NC(=O)C2(C)CCN2Cc2csc3ccccc23)cc1OC (centres undefined)	x	99	x	x	x	x
CSc1nc(C)c2cc(C)oc2n1	1	89	14	1	-3	2
COc1cccc(/C=N/NC(=S)Nc2cccc(C(=O)O)c2)c1	0.9	101	-1	0.5	53*	0
COc1cccc(CNC(=O)N[C@@H](CC(C)C)C(=O)O)c1	0.9	63*	26	1.1	-6	-1
